Measurements gathered from unrelated publications.
Each line is one published result; the experiments were not run side by side.
Target: Dual specificity mitogen-activated protein kinase kinase 1 (MAP2K1, Homo sapiens, UniProt Q02750)

| SMILES | observed | action | method | tested at | quantity | value |
| --- | --- | --- | --- | --- | --- | --- |
| O=C(Nc1ccc(Oc2ccc(F)cc2)cc1)N1CCc2ncccc2[C@H]1c1ccc(F)cc1 | cell-free assay |  | competition with immobilised ligand | 1 µM | remaining binding | 98% |
| Nc1nc(NC2CCCCC2)sc1C(=O)c1ccccc1 | enzyme activity | inhibitor |  | 10 µM | remaining activity | 68% |
| CN([C@@H]1CCc2c(CC(=O)O)c3cc(S(C)(=O)=O)ccc3n2C1)S(=O)(=O)c1ccc(F)cc1 | cell-free assay |  | competition with immobilised ligand | 1 µM | remaining binding | 98% |
| CC(C)(O)[C@H]1CC[C@H](Nc2ccc3ncc(-c4cccc(C(F)(F)F)c4)n3n2)CC1 | enzyme activity | inhibitor |  | 1 µM | remaining activity | 79.5% |
| Cc1ccc(Nc2nccc(N(C)c3ccc4c(C)n(C)nc4c3)n2)cc1S(N)(=O)=O | enzyme activity | inhibitor |  | 10 µM | inhibition | 1% |
| CS(=O)(=O)N1CCCC(NC(=O)[C@H](CCC2CCCCC2)NC(=O)c2ccc(CNC(=O)c3cnc4ccccn34)cc2)C1 (stereo partly shown) | cell-free assay |  | competition with immobilised ligand | 0.1 µM | remaining binding | 100% |
| CC(C)(C)c1nc(-c2cccc(NS(=O)(=O)c3c(F)cccc3F)c2F)c(-c2ccnc(N)n2)s1 | enzyme activity | inhibitor | radiometric | 1 µM | remaining activity | 94% |
| C=CC(=O)Nc1cc(Nc2nccc(Nc3cc(Cl)c(F)cc3C(C)(C)O)n2)c(OC)cc1N1CC[C@@H](N(C)C)C1 | enzyme activity | inhibitor |  | 1 µM | inhibition | 21% |
| Cc1nccc(COC(=O)N2C[C@@H]3[C@@H](CNC(=O)c4ccc5[nH]nnc5c4)[C@@H]3C2)n1 | cell-free assay |  | competition with immobilised ligand | 1 µM | remaining binding | 92% |
| COc1cc(Nc2cnc(C#N)c(O[C@H](C)CN(C)C)n2)ncc1-c1cnn(C)c1 | enzyme activity | inhibitor | radiometric | 1 µM | remaining activity | 80% |
| FC(F)(F)Oc1cccc(-c2cnc3ccc(-c4ccncc4)nn23)c1 | enzyme activity | inhibitor | radiometric | 5 µM | activity vs control | 73% |
| Cc1ccc(C(=O)Nc2ccc(CN3CCN(C)CC3)c(C(F)(F)F)c2)cc1C#Cc1cnc2cccnn12 | enzyme activity | inhibitor |  | 23.5 nM | remaining activity | 100% |
| CCN(CC)CCNC(=O)c1c(C)[nH]c(/C=C2\C(=O)Nc3ccc(F)cc32)c1C | enzyme activity | inhibitor |  | 1 µM | remaining activity | 44% |
| COc1cccc(-c2cc(=O)c3ccccc3o2)c1N | cell-free assay |  |  | 0.5 µM | remaining signal | 69.1% |
| CNC(=O)c1cc(Oc2ccc(NC(=O)Nc3ccc(Cl)c(C(F)(F)F)c3)cc2)ccn1 | enzyme activity | inhibitor |  | 0.3 µM | inhibition | 0% |
| CN(C)C1CCN(CC#Cc2nn(C3CCCC3)c3nc(NCc4ccccc4)ncc23)C1 (stereo not shown) | enzyme activity | inhibitor | FRET | 10 µM | inhibition | 13% |
| CCCS(=O)(=O)Nc1ccc(F)c(C(=O)c2c[nH]c3ncc(-c4ccc(Cl)cc4)cc23)c1F | enzyme activity | inhibitor |  | 1 µM | inhibition | < 10% |
| O=C(Nc1cccnn1)N1CC(C/C=C/c2cncc(Oc3ccc(C(F)(F)F)cn3)n2)C1 | cell-free assay |  | competition with immobilised ligand | 1 µM | remaining binding | 93% |
| O=C1NC(=O)c2cc(Nc3ccc(F)cc3)c(Nc3ccc(F)cc3)cc21 | cell-free assay |  |  | 0.5 µM | remaining signal | 103% |
